Source: PubChem BioAssay AID624466 (The Scripps Research Institute Molecular Screening Center, 2012)
Out of some 360,000 compounds screened, about 5,400 (1.5%) were called active.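 Rule for the calls: active = inhibition above a per-plate cutoff, the mean inhibition of test compounds on that plate plus 3 SD (cut at about 49% in these data); inactive = the rest.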 For the sample, actives were picked, then their nearest neighbours and some compounds at random.

Molecular target: Trace amine-associated receptor 1 (Homo sapiens) (UniProt Q96RJ0)
Sequence (Q96RJ0 whole entry, looked up): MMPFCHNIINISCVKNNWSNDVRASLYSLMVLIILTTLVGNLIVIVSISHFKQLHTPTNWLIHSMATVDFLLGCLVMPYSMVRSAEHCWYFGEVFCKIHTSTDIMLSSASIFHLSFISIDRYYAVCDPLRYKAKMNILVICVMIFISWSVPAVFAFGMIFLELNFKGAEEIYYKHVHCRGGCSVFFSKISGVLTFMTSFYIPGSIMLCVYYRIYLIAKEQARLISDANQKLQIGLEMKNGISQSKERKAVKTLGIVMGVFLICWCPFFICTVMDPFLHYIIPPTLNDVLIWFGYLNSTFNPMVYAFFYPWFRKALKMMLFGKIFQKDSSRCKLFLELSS
Assay: human TAAR1 antagonists, primary screen, Fluo-8 calcium fluorescence, CHO RD-HGA16 cells (AID 624466);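 note: 0% = DMSO plus EC80 beta-PEA response and 100% = DMSO alone without agonist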
Conditions: CHO RD-HGA16 TAAR1, Fluo-8 calcium fluorescence, antagonist; at 3 µM; active compounds read high
How it was run: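 Test system – hTAAR1-expressing CHO RD-HGA16 cells, Gα16-coupled · Reagent – β-PEA at EC80 concentration, post-compound challenge · Compound dosing – 3 µM, single point · Timing – 140 s kinetic read after compound, 140 s after agonist · Detection – Fluo-8 intracellular calcium dye fluorescence, real-time kinetic reads · Control set – DMSO and EC80 PEA controls · Repeats – n of 1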

Compound	inhibition
CN(C)C1CN(Cc2cn(Cc3ccccc3)nn2)S(=O)(=O)C1 (centres undefined)	-30.8% (inactive)
NC(=O)c1ncn([C@@H]2O[C@H](C(=O)O)[C@@H](O)[C@H]2O)n1	-11.9% (inactive)
N#C/C(=C\c1ccc(N2CCOCC2)o1)C(=O)N1CCOCC1	-12.1% (inactive)
Cc1c(C(=O)Nc2cccc(S(=O)(=O)N3CCOCC3)c2)oc2ccccc12	13.3% (inactive)
O=C(COC(=O)c1ccc(O)cc1O)NC(=O)c1ccccc1	-0.49% (inactive)
CCCCc1nc(NCc2ccccc2)c(C#N)c2c1CCCC2	-12.6% (inactive)
CN1C(=O)CN2CCc3ccccc3C2c2cc(Cl)ccc21 (centres undefined)	-4.12% (inactive)
O=C(C(=O)N1CCC(c2ccccc2)CC1)c1ccccc1	-1.49% (inactive)
COC(=O)c1ccc(C2NC(=O)NC(C)=C2C(=O)N(C)C)cc1 (centres undefined)	-4.25% (inactive)
COc1ccc(NC(=O)C(c2ccncc2)n2c(=O)c(-c3cc4ccccc4[nH]3)nc3ccccc32)cc1 (centres undefined)	-5.75% (inactive)
O=C(COc1ccc(Cl)cc1)NCCSc1ccccc1	0.81% (inactive)
CCOc1ccc(CCN2C(=O)C(=O)N([C@@H](Cc3ccc(O)cc3)CN3CCC[C@H]3CN3C(=O)C(=O)NC[C@@H]3CC(C)C)C[C@@H]2Cc2ccccc2)cc1	-8.01% (inactive)
CC(=O)C1=C(C)N(Cc2ccc(Cl)cc2)C(=S)NC1c1ccc(F)cc1 (centres undefined)	28.2% (inactive)
Nc1nonc1-n1nnc(C(=O)N/N=C/c2cc(Br)ccc2O)c1CSC1=NCCS1	18.1% (inactive)
CC1(C(=O)Nc2cccnc2)Cc2c(-c3ccccc3)ccnc2O1 (centres undefined)	-9.98% (inactive)
O=C(CSc1nc(-c2ccco2)cc(C(F)(F)F)n1)NCc1cccs1	58.2% (active)
S=C(NCCCc1cnc[nH]1)NCCCN(Cc1ccc(Cl)c(Cl)c1)c1ccc(Br)cn1	51.9% (active)
COc1ccc(CCNC(=O)C2CCCN(S(=O)(=O)c3ccc(OC)cc3)C2)cc1 (centres undefined)	5.88% (inactive)
CCC(C(=O)OCC(=O)Nc1ccccc1-c1ccccc1)c1ccccc1 (centres undefined)	36.7% (inactive)
CCOC(=O)[C@]12CCCC=C1N(CCC1=CCCCC1)C(=O)[C@H](CC(=O)N1CCCCC1)C2	-49.4% (inactive)
Cc1noc(C)c1S(=O)(=O)N(CC(=O)NCc1ccc(Cl)cc1)c1ccc2c(c1)OCO2	-0.54% (inactive)
COc1cccc(CC(=O)N2CCN(C(=O)C(=O)c3cccc(C(F)(F)F)c3)CC2)c1	15.5% (inactive)
O=C(COC(=O)C1CCCCC1)Nc1ccc([N+](=O)[O-])cc1	35.5% (inactive)
CC/C(=N/Nc1ccccc1)c1cnnc(SC)n1	74.9% (active)
